Laboratory results: ChEMBL document CHEMBL1124186, “Synthesis and evaluation of tylosin-related macrolides modified at the aldehyde function: a new series of orally effective antibiotics” (1988)
In brackets after ≈: the same amount, converted by molar mass.

How the values were obtained:
Staphylococcus aureus [1] = assay: In vitro antimicrobial activity against aerobic bacteria Staphylococcus aureus V140,; format: functional
Haemophilus influenzae [2] = assay: In vitro antimicrobial activity against Haemophilus influenzae.; format: functional
Streptococcus [3] = assay: In vitro antimicrobial activity against aerobic bacteria Streptococcus D 2041; format: functional
[4] = tested on: Staphylococcus epidermidis; assay: In vitro antimicrobial activity against aerobic bacteria Streptococcus epi 222; format: functional
Rattus norvegicus [5] = assay: Peripheral plasma levels in rats after oral administration of 100 mg/kg dose for 0.5 hr; format: functional, organism-based; set-up: dose 100 mg/kg
Procedure, shortened: (§1)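 Rats received 100 mg/kg orally and were sampled for peripheral plasma. Concentrations were measured by Micrococcus luteus agar-diffusion microbiological assay in Antibiotic Medium 1, with zone sizes converted using the standard curve for the appropriate compound. Each value is the average of three rats per time point.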

Mus musculus [6] = assay: Peripheral plasma levels in mice after oral administration of 50 mg/kg dose for 1 hr; format: functional, organism-based; set-up: dose 50 mg/kg
Procedure, shortened: (§2)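 Mice were given the compound orally and sampled for peripheral plasma at each time point. Plasma was assayed microbiologically against Micrococcus luteus seeded in Antibiotic Medium 1. Inhibition zone sizes were read, and concentrations were calculated from each compound's own standard curve. Each value is the mean of five mice per time point.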

Rattus norvegicus [7] = assay: Peripheral plasma levels in rats after oral administration of 100 mg/kg dose for 2 hr; format: functional, organism-based; set-up: dose 100 mg/kg; procedure, shortened: as §1
Streptococcus [8] = assay: In vitro antimicrobial activity against aerobic bacteria Streptococcus B 5; format: functional
[9] = tested on: Staphylococcus epidermidis; assay: In vitro antimicrobial activity against aerobic bacteria Streptococcus epi 270; format: functional
Streptococcus pyogenes [10] = assay: In vitro antimicrobial activity against Streptococcus pyogenes C203; format: functional
Streptococcus [11] = assay: In vitro antimicrobial activity against aerobic bacteria Streptococcus C 24; format: functional
Mus musculus [12] = assay: Peripheral plasma levels in mice after oral administration of 100 mg/kg dose for 2 hr; format: functional, organism-based; set-up: dose 100 mg/kg; procedure, shortened: as §2
Staphylococcus aureus [13] = assay: In vitro antimicrobial activity against Staphylococcus aureus X1; format: functional
Mus musculus [14] = assay: Peripheral plasma levels in mice after oral administration of 50 mg/kg dose for 2 hr; format: functional, organism-based; set-up: dose 50 mg/kg; procedure, shortened: as §2
Rattus norvegicus [15] = assay: Peripheral plasma levels in rats after oral administration of 100 mg/kg dose for 1 hr; format: functional, organism-based; set-up: dose 100 mg/kg; procedure, shortened: as §1
Streptococcus [16] = assay: In vitro antimicrobial activity against aerobic bacteria Streptococcus D 9960; format: functional
Staphylococcus aureus [17] = assay: In vitro antimicrobial activity against aerobic bacteria Staphylococcus aureus 513E; format: functional
Mus musculus [18] = assay: Peripheral plasma levels in mice after oral administration of 50 mg/kg dose for 0.5 hr; format: functional, organism-based; set-up: dose 50 mg/kg; procedure, shortened: as §2
Mus musculus [19] = assay: Peripheral plasma levels in mice after oral administration of 100 mg/kg dose for 4 hr; format: functional, organism-based; set-up: dose 100 mg/kg; procedure, shortened: as §2
Staphylococcus aureus [20] = assay: In vitro antimicrobial activity against aerobic bacteria Staphylococcus aureus X400; format: functional
Rattus norvegicus [21] = assay: Peripheral plasma levels in rats after oral administration of 100 mg/kg dose for 4 hr; format: functional, organism-based; set-up: dose 100 mg/kg; procedure, shortened: as §1
Mus musculus [22] = assay: Peripheral plasma levels in mice after oral administration of 100 mg/kg dose for 1 hr; format: functional, organism-based; set-up: dose 100 mg/kg; procedure, shortened: as §2
Mus musculus [23] = assay: Peripheral plasma levels in mice after oral administration of 50 mg/kg dose for 0.25 hr; format: functional, organism-based; set-up: dose 50 mg/kg; procedure, shortened: as §2
Streptococcus [24] = assay: In vitro antimicrobial activity against aerobic bacteria Streptococcus G Kruder; format: functional; conditions: Streptococcus; read-out: MIC
Haemophilus influenzae [25] = assay: In vitro antimicrobial activity against aerobic bacteria Haemophilus influenzae 76; format: functional
Streptococcus pneumoniae = assay: In vitro antimicrobial activity against aerobic bacteria Streptococcus pneumoniae B1-438; format: functional, streptococcus pneum
Streptococcus [26] = assay: In vitro antimicrobial activity against aerobic bacteria Streptococcus B 14; format: functional
Streptococcus [27] = assay: In vitro antimicrobial activity against aerobic bacteria Streptococcus D 8043; format: functional
Rattus norvegicus [28] = assay: Peripheral plasma levels in rats after oral administration of 100 mg/kg dose for 0.25 hr; format: functional, organism-based; set-up: dose 100 mg/kg; procedure, shortened: as §1
Staphylococcus aureus [29] = assay: In vitro antimicrobial activity against aerobic bacteria Staphylococcus aureus V41; format: functional
Mus musculus [30] = assay: Peripheral plasma levels in mice after oral administration of 100 mg/kg dose for 0.5 hr; format: functional, organism-based; set-up: dose 100 mg/kg; procedure, shortened: as §2
[31] = tested on: Staphylococcus epidermidis; assay: In vitro antimicrobial activity against Staphylococcus epidermidis EPI1; format: functional
Streptococcus sanguinis = assay: In vitro antimicrobial activity against aerobic bacteria Streptococcus sanguis MX132; format: functional
Haemophilus influenzae [32] = assay: In vitro antimicrobial activity against aerobic bacteria Haemophilus influenzae MX366,; format: functional
Streptococcus pyogenes [33] = assay: In vivo effective dose xperimental infections in rodent caused by Streptococcus pyogenes C203 when administered sc; format: functional
Streptococcus [34] = assay: In vitro antimicrobial activity against aerobic bacteria Streptococcus B 8; format: functional
Enterococcus faecium = assay: In vitro antimicrobial activity against Streptococcus faecium X66; format: functional, streptococcus fae-cium
Staphylococcus aureus [35] = assay: In vitro antimicrobial activity against aerobic bacteria Staphylococcus aureus V135; format: functional
Mus musculus [36] = assay: Peripheral plasma levels in mice after oral administration of 100 mg/kg dose for 0.25 hr; format: functional, organism-based; set-up: dose 100 mg/kg; procedure, shortened: as §2
Streptococcus viridans = assay: In vitro antimicrobial activity against aerobic bacteria Streptococcus viridans 9943; format: functional

- MIC (Staphylococcus aureus [1]): 2 µg/mL (≈ 2.01 µM)
- MIC (Haemophilus influenzae [2]): > 128 µg/mL
- MIC (Streptococcus [3]): > 128 µg/mL
- MIC [4]: 1 µg/mL (≈ 1.01 µM)
- MIC (Streptococcus [8]): 128 µg/mL (≈ 129 µM)
- MIC [9]: > 128 µg/mL
- MIC (Streptococcus pyogenes [10]): 2 µg/mL (≈ 2.01 µM)
- MIC (Streptococcus [11]): 1 µg/mL (≈ 1.01 µM)
- MIC (Staphylococcus aureus [13]): 1 µg/mL (≈ 1.01 µM)
- MIC (Streptococcus [16]): 128 µg/mL (≈ 129 µM)
- MIC (Staphylococcus aureus [17]): 1 µg/mL (≈ 1.01 µM)
- MIC (Staphylococcus aureus [20]): 2 µg/mL (≈ 2.01 µM)
- MIC (Streptococcus [24]): > 128 µg/mL
- MIC (Haemophilus influenzae [25]): > 128 µg/mL
- MIC (Streptococcus pneumoniae): > 128 µg/mL
- MIC (Streptococcus [26]): 128 µg/mL (≈ 129 µM)
- MIC (Streptococcus [27]): 128 µg/mL (≈ 129 µM)
- MIC (Staphylococcus aureus [29]): 1 µg/mL (≈ 1.01 µM)
- MIC [31]: 1 µg/mL (≈ 1.01 µM)
- MIC (Streptococcus sanguinis): 8 µg/mL (≈ 8.05 µM)
- MIC (Haemophilus influenzae [32]): 128 µg/mL (≈ 129 µM)
- MIC (Streptococcus [34]): 128 µg/mL (≈ 129 µM)
- MIC (Enterococcus faecium): 128 µg/mL (≈ 129 µM)
- MIC (Staphylococcus aureus [35]): 1 µg/mL (≈ 1.01 µM)
- MIC (Streptococcus viridans): > 128 µg/mL
Compound: CC[C@H]1OC(=O)C[C@@H](O)[C@H](C)[C@@H](O[C@@H]2O[C@H](C)[C@@H](O[C@H]3C[C@@](C)(O)[C@@H](O)[C@H](C)O3)[C@H](N(C)C)[C@H]2O)[C@@H](CCOc2ccccc2)C[C@@H](C)C(=O)/C=C/C(C)=C/[C@@H]1CO[C@@H]1O[C@H](C)[C@@H](O)[C@@H](OC)[C@H]1OC
- Concentration (Rattus norvegicus [5]): 0.6 µg/mL
- Concentration (Mus musculus [6]): 2.3 µg/mL
- Concentration (Rattus norvegicus [7]): 2.7 µg/mL
- Concentration (Mus musculus [12]): 4 µg/mL
- Concentration (Mus musculus [14]): 1.2 µg/mL
- Concentration (Rattus norvegicus [15]): 2 µg/mL
- Concentration (Mus musculus [18]): 2 µg/mL
- Concentration (Mus musculus [19]): 3.5 µg/mL
- Concentration (Rattus norvegicus [21]): 2.6 µg/mL
- Concentration (Mus musculus [22]): 6 µg/mL
- Concentration (Mus musculus [23]): 1.6 µg/mL
- Concentration (Rattus norvegicus [28]): 0.2 µg/mL
- Concentration (Mus musculus [30]): 7.4 µg/mL
- ED50 (Streptococcus pyogenes [33]): > 6.3 mg/kg
- Concentration (Mus musculus [36]): 7.9 µg/mL
